Test results: ChEMBL document CHEMBL1143397 (J Med Chem, 2009)
Active and inactive are the calls of the source. The rule behind the calls is not given here.

Key:
[1] = target: T1, Melatonin receptor type 1A (Homo sapiens, UniProt P48039); experiment: Displacement of 2-[125I]iodomelatonin from human MT1 receptor expressed in CHO cells; type: cell-based
[2] = target: T2, Melatonin receptor type 1B (Homo sapiens, UniProt P49286); experiment: Displacement of 2-[125I]iodomelatonin from human MT2 receptor expressed in CHO cells; type: cell-based
T2 sequence (P49286 whole entry): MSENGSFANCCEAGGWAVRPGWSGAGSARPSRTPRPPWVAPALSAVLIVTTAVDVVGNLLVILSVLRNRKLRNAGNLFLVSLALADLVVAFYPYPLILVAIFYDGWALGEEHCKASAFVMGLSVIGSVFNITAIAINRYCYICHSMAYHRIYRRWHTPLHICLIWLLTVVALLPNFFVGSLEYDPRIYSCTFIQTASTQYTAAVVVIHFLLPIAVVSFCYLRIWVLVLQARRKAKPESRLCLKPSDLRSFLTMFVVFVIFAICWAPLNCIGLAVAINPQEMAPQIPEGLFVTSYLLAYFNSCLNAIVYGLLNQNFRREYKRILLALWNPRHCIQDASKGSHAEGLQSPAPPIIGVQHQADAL

[3] = target: T1, Melatonin receptor type 1A; experiment: Activity at high-affinity binding site of human MT1 receptor expressed in CHO cells assessed as decrease in potency of melatonin to inhibit forskolin-induced cAMP accumulation at 10 to 100 nM
[4] = target: T3, Melatonin receptor type 1B (Homo sapiens) (UniProt P49286); experiment: Activity at human MT2 receptor expressed in CHO cells assessed as increase in potency of melatonin to inhibit forskolin-induced cAMP accumulation at 100 nM; type: functional, cell-based
T3 sequence (whole entry): T2 sequence (P49286 whole entry)

[5] = species: Homo sapiens; experiment: Selectivity ratio of Ki for human MT1 receptor to Ki for human MT2 receptor
Procedure, shortened: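 Whole-cell competition binding used lifted human MT1- or MT2-CHO cells with 80-100 pM 2-[125I]iodomelatonin and test compound (1 pM to 1 µM), 1 h at 25 °C, stopped with cold 50 mM Tris-HCl pH 7.4. Ki came from IC50 by Cheng-Prusoff, mean of three determinations. The ratio is Ki MT1 / Ki MT2.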

[6] = target: T1, Melatonin receptor type 1A; experiment: Antagonist activity at human MT1 receptor expressed in CHO cells assessed as inhibition of forskolin-stimulated cAMP formation; type: functional, cell-based
Procedure, shortened: (§1)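 In stable human MT1- or MT2-CHO cells replated in 24-well plates, cells were given 20 min at 37 °C in serum-free medium with 30 µM rolipram and 100 µM forskolin, plus a test compound concentration series within 10-14 to 10^-4 M. Rolipram alone gave basal and rolipram plus forskolin gave maximal accumulation. cAMP was read by EIA kit.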

[7] = target: T3, Melatonin receptor type 1B (Homo sapiens); experiment: Activity at human MT2 receptor expressed in CHO cells assessed as increase in potency of melatonin to inhibit forskolin-induced cAMP accumulation at 10 nM; type: functional, cell-based
[8] = target: T1, Melatonin receptor type 1A; experiment: Activity at low-affinity binding site of human MT1 receptor expressed in CHO cells assessed as increase in potency of melatonin to inhibit forskolin-induced cAMP accumulation at 10 to 100 nM; type: functional, cell-based
[9] = target: T3, Melatonin receptor type 1B (Homo sapiens); experiment: Antagonist activity at human MT2 receptor expressed in CHO cells assessed as inhibition of forskolin-stimulated cAMP formation; type: functional, cell-based; procedure, shortened: as §1
[10] = target: T3, Melatonin receptor type 1B (Homo sapiens); experiment: Activity at human MT2 receptor expressed in CHO cells assessed as inhibition of forskolin-stimulated cAMP formation at >10 nM; type: functional, cell-based; procedure, shortened: as §1

T1 sequence (P48039 whole entry): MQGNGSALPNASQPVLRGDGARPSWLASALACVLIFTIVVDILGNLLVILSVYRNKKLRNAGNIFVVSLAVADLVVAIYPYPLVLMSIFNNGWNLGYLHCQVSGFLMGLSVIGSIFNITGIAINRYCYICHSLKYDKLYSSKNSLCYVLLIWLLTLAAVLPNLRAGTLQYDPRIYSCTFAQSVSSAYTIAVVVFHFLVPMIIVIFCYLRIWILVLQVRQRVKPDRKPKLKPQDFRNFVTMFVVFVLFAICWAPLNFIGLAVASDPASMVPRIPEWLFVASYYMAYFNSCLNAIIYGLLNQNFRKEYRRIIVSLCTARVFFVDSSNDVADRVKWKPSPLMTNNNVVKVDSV

Structure (SMILES) | Ki ([1]; read-out: Ki) [nM] | Ki ([2]; read-out: Ki) [nM] | also measured
COc1ccc2[nH]c(CN3CCCC3)c(CCNC(C)=O)c2c1 | 121 | 25 | 
COc1ccc2[nH]c(CN3CCc4ccc(N)cc43)c(CCNC(C)=O)c2c1 | 108 | 118 | 
COc1ccc2c(c1)c(CCNC(C)=O)c1n2CC2Cc3ccccc3N2C1 (stereo not drawn) |  |  | Ki ([1]; read-out: pKi (converted)): 302 nM; Ki ([2]; read-out: pKi (converted)): 60.3 nM
COc1ccc2[nH]c(CN3CCc4cc(Br)ccc43)c(CCNC(C)=O)c2c1 | 85 | 30 | 
COc1ccc2[nH]c(CN3CCc4ccc([N+](=O)[O-])cc43)c(CCNC(C)=O)c2c1 | 302 | 26.5 | Ki ([1]; read-out: pKi (converted)): 309 nM
COc1ccc2[nH]c(CN3c4ccccc4CC3C)c(CCNC(C)=O)c2c1 (stereo not drawn) | 148 | 14 | Ratio Ki [5]: 11
CCC(=O)NCc1cc2c(OC)cccc2n1Cc1ccc(Cl)cc1 |  | 9 | 
CCC(=O)NCCc1c(CN2CCc3ccccc32)[nH]c2ccc(OC)cc12 | 38 | 14.5 | 
COc1ccc2[nH]c(CN3CCc4ccccc43)c(CCNC(=O)C3CCC3)c2c1 | 1400 | 148 | Activity [10]: Active; Ki ([2]; read-out: pKi (converted)): 0.001 nM; Activity [6]: Active
COc1ccc2c(c1)CCN2Cc1[nH]c2ccc(OC)cc2c1CCNC(C)=O | 5.8 | 7.1 | 
COc1ccc2c(c1)CC1Cn3c(c(CCNC(C)=O)c4cc(OC)ccc43)CN21 (stereo not drawn) |  |  | Ki ([1]; read-out: pKi (converted)): 1780 nM
COc1cccc(/C(=C/CNC(C)=O)c2ccccc2)c1 | 230 | 2.5 | 
CCCC(=O)NCCc1c(CN2c3ccccc3CC2C)[nH]c2ccc(OC)cc12 (stereo not drawn) | 41 | 8 | Ratio Ki [5]: 5
COc1ccc2[nH]c(CN3CCc4cc(C)ccc43)c(CCNC(C)=O)c2c1 | 41 | 15 | 

The next lines start with results.

Ki ([1]; read-out: Ki) [nM] | Ki ([2]; read-out: Ki) [nM] | Structure (SMILES) | also measured
27 | 0.25 | COc1cccc(Cc2oc3ccc(OC)cc3c2CCNC(C)=O)c1 | 
132 | 0.11 | COc1cccc(C(CCNC(C)=O)c2ccc3ccccc3c2)c1 (stereo not drawn) | 
101 | 1.1 | COc1ccc2[nH]c(CN3CCc4ccccc43)c(CCNC(C)=O)c2c1 | Ki ([1]; read-out: pKi (converted)): 115 nM; Activity [3]: Active; Activity [4]: Active; Ratio Ki [5]: 91; Ki ([2]; read-out: pKi (converted)): 1.17 nM; Activity [6]: Active; Activity [7]: Active; Activity [8]: Active; Activity [9]: Active
1.4 | 0.16 | CCC(=O)NCC1Cc2ccccc2Cc2ccc(OC)cc21 (stereo not drawn) | 
59 | 0.46 | CCC(=O)NC1Cc2ccccc2C(c2ccccc2)C1 (stereo not drawn) | 
797 | 0.9 | COc1ccc2c(c1)[C@@H](CCNC(=O)C1CCC1)C[C@@H](c1ccccc1)C2 | 
